Laboratory results as given in ChEMBL document CHEMBL1938352, “Discovery of potent and liver-targeted stearoyl-CoA desaturase (SCD) inhibitors in a bispyrrolidine series” (Bioorg Med Chem Lett, 2012).

How the values were obtained:
[1] = target: T1, Stearoyl-CoA desaturase (Homo sapiens, UniProt O00767); assay: Inhibition of SCD-1 activity in organic anion transporting polypeptides-deficient human HepG2 cells assessed as reduction in [1-14C] stearoyl CoA desaturation by scintillation counting; format: cell-based
T1 sequence (O00767 whole entry): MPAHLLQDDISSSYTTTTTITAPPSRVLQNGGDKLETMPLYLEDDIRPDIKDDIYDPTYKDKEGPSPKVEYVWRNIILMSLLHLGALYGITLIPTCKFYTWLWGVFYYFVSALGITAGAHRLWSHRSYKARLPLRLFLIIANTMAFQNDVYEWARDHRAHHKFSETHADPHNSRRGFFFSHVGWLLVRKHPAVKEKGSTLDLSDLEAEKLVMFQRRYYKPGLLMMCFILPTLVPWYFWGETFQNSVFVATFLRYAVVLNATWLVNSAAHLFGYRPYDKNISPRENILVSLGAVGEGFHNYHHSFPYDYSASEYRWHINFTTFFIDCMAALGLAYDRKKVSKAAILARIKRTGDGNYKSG
Procedure, shortened: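 The whole-cell assay used human hepatocellular carcinoma HepG2 cells, which lack active OATPs. IC50 values are the average of at least two independent titrations.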

[2] = target: T2, Acyl-CoA desaturase 1 (Rattus norvegicus) (UniProt P07308); assay: Ratio of IC50 for SCD-1 activity in rat hepatocytes expressing organic anion transporting polypeptides to IC50 for SCD-1 activity in rat liver microsomes; settings: Hepatocyte, Microsome
T2 sequence (whole entry): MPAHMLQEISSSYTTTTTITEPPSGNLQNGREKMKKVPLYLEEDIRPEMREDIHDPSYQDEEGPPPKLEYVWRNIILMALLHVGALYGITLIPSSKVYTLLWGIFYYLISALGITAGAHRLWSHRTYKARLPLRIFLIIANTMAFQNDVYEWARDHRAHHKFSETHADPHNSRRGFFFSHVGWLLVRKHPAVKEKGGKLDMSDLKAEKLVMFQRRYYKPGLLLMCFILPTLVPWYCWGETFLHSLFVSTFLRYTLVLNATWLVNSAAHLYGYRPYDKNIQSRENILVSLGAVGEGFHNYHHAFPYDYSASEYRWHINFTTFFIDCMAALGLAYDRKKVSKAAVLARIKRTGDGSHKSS
Procedure, shortened: (§1)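 The fold shift is the ratio of IC50 values between two assays: rat liver microsomal enzyme, HepG2 whole cell, and OATP-containing rat hepatocytes. Each IC50 is the average of at least two independent titrations.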

[3] = Oral bioavailability in C57BL/6 mouse at 10 mg/kg; format: ADME, organism-based, C57BL6; settings: in vivo
Procedure, shortened: (§2)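 C57BL6 mice were dosed orally at 10 mg/kg. Drug exposure was measured over 0–6 h to give AUC_0–6h, and oral bioavailability (F) was also determined.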

[4] = tested on: Mus musculus; assay: Antidiabetic activity in C57BL/6 mouse LPD model assessed as reduction in liver SCD activity at 14.8 uM liver concentration dosed at 10 mg/kg, po measured 3 hrs post dosing; format: functional; settings: C57BL6, 3 h
[5] = Drug level in liver of C57BL/6 mouse at 10 mg/kg, po measured 6 hrs post dosing; format: ADME, organism-based, C57BL6; parameters: dose 10 mg/kg, route oral; settings: read-out: Drug uptake
Procedure, shortened: (§3)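 Tissue distribution was measured in mice given 10 mg/kg PO, n = 2. Liver, plasma and Harderian gland drug concentrations were measured 6 h post dose. Liver/plasma and liver/Harderian ratios were taken from these concentrations.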

[6] = target: T3, Stearoyl-CoA desaturase 5 (Homo sapiens, UniProt Q86SK9); assay: Inhibition of human SCD-5
T3 sequence (Q86SK9 whole entry): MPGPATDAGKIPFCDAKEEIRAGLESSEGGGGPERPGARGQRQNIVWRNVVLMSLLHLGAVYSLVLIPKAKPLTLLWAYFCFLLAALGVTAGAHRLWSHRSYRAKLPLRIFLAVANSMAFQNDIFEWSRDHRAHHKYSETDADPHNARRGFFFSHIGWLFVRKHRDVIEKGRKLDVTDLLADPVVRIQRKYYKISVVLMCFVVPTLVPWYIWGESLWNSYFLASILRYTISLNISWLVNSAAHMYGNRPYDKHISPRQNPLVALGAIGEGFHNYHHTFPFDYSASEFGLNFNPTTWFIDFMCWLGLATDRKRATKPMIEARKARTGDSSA

[7] = target: T4, Acyl-CoA desaturase 1 (Rattus norvegicus, UniProt P07308); assay: Inhibition of SCD-1 activity in rat liver microsomes assessed as reduction in [1-14C] stearoyl CoA desaturation by scintillation counting; parameters: species or system Microsome
T4 sequence (P07308 whole entry): T2 sequence (whole entry)
Procedure, shortened: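 The enzymatic assay used SCD-induced rat liver microsomes. IC50 values are the average of at least two independent titrations.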

[8] = tested on: HepG2; assay: Ratio of IC50 for SCD-1 activity in organic anion transporting polypeptides-deficient human HepG2 cells to IC50 for SCD-1 activity in rat hepatocytes expressing organic anion transporting polypeptides; format: cell-based; procedure, shortened: as §1
[9] = target: T5, Acyl-CoA 6-desaturase (Homo sapiens, UniProt O95864); assay: Inhibition of human delta-6 desaturase activity in human HepG2 cells using [1-14C]-stearic acid tracer; format: cell-based
T5 sequence (O95864 whole entry): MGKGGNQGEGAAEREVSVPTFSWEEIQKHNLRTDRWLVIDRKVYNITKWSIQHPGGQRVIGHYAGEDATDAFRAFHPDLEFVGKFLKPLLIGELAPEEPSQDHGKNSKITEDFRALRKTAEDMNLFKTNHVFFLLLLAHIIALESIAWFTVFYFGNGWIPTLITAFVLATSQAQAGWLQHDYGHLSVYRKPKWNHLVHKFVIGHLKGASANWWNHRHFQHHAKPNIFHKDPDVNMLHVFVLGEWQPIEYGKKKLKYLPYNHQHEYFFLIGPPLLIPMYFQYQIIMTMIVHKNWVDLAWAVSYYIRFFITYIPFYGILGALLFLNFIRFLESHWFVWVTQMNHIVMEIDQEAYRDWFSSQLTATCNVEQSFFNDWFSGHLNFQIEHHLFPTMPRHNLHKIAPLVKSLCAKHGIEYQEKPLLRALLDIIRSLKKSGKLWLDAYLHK

[10] = target: T4, Acyl-CoA desaturase 1; assay: Inhibition of SCD-1 activity in rat hepatocytes expressing organic anion transporting polypeptides assessed as reduction in [1-14C] stearoyl CoA desaturation by scintillation counting; format: cell-based, Hepatocyte
Procedure, shortened: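 The cellular assay used rat hepatocytes with functional OATPs to assess active transport. IC50 values are the average of at least two independent titrations.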

[11] = target: Acyl-CoA (8-3)-desaturase (Homo sapiens, UniProt O60427); assay: Inhibition of human delta-5 desaturase activity in human HepG2 cells using [1-14C]-stearic acid tracer; format: cell-based
Acyl-CoA (8-3)-desaturase, sequence (O60427 whole entry): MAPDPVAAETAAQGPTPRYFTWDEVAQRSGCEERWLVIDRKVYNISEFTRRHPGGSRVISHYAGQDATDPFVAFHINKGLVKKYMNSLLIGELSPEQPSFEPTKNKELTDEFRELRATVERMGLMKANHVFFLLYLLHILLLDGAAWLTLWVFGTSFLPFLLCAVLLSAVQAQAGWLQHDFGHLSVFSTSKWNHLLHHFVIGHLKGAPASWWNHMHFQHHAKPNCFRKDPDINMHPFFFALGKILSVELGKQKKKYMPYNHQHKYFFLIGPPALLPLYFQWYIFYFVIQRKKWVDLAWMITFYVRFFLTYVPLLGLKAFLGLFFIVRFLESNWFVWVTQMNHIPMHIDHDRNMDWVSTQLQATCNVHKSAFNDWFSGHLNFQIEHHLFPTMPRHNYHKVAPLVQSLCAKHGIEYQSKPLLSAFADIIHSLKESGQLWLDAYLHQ

[12] = target: T6, Acyl-CoA desaturase 1 (Mus musculus, UniProt P13516); assay: Inhibition of mouse SCD-1
T6 sequence (P13516 whole entry): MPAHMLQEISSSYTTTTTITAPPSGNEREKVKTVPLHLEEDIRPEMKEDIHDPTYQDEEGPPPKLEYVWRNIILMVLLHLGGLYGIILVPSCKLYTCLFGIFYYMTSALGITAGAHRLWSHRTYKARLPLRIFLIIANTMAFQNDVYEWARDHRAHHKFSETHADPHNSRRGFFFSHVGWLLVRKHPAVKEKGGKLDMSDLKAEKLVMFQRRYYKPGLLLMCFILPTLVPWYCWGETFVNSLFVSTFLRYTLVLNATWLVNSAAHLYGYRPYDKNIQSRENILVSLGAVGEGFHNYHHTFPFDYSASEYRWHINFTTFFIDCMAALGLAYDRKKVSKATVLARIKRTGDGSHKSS

[13] = AUC (0 to 6 hrs) in C57BL/6 mouse at 10 mg/kg, po; format: ADME, organism-based, C57BL6; parameters: time < 6 hr, dose 10 mg/kg, route oral; settings: plasma; procedure, shortened: as §2
[14] = tested on: Mus musculus; assay: Ratio of drug uptake in liver to harderian gland of C57BL/6 mouse at 10 mg/kg, po measured 6 hrs post dosing; settings: in vivo
[15] = Drug level in plasma of C57BL/6 mouse at 10 mg/kg, po measured 6 hrs post dosing; format: ADME, organism-based, C57BL6; parameters: dose 10 mg/kg, route oral; settings: read-out: Drug uptake; procedure, shortened: as §3
[16] = Ratio of drug uptake in liver to plasma of C57BL/6 mouse at 10 mg/kg, po measured 6 hrs post dosing; format: ADME, organism-based, C57BL6; parameters: dose 10 mg/kg, route oral; procedure, shortened: as §3
[17] = Drug level in harderian gland of C57BL/6 mouse at 10 mg/kg, po measured 6 hrs post dosing; format: ADME, organism-based, C57BL6; parameters: dose 10 mg/kg, route oral; settings: read-out: Drug uptake; procedure, shortened: as §3
[18] = tested on: Mus musculus; assay: Antidiabetic activity in C57BL/6 mouse LPD model assessed as reduction in liver SCD activity at 7.7 uM liver concentration dosed at 2 mg/kg, po measured 3 hrs post dosing; format: functional; settings: C57BL6, 3 h
[19] = tested on: Mus musculus; assay: Antidiabetic activity in C57BL/6 mouse LPD model assessed as reduction in liver SCD activity at 4.9 uM liver concentration dosed at 2 mg/kg, po measured 3 hrs post dosing; format: functional; settings: C57BL6, 3 h
[20] = tested on: Mus musculus; assay: Antidiabetic activity in C57BL/6 mouse LPD model assessed as reduction in liver SCD activity at 1.6 uM liver concentration dosed at 0.4 mg/kg, po measured 3 hrs post dosing; format: functional; settings: C57BL6, 3 h
[21] = tested on: Mus musculus; assay: Antidiabetic activity in po dosed C57BL/6 mouse LPD model assessed as reduction in liver SCD activity measured 3 hrs post dosing; settings: C57BL6, Liver

| Compound | IC50 [1] [nM] | IC50 [7] [nM] | IC50 [10] [nM] | other results |
| --- | --- | --- | --- | --- |
| O=C(O)Cn1nnc(-c2cc(N3CC4CN(c5cc(F)ccc5Cl)CC4C3)no2)n1 (stereo not drawn) | 9900 | 24 | 198 | Ratio IC50 [2]: 8; bioavailability [3]: 24%; inhibition in vivo at 10 mg/kg [4]: 72%; concentration at 6 h [5]: 2700 nM; IC50 [6]: 242 nM; Ratio IC50 [8]: 50; IC50 [9]: > 80000 nM; IC50 [11]: > 80000 nM; IC50 [12]: 18 nM; AUC(0-t) at 6 h [13]: 2.1 µM·h |
| O=C(O)Cn1nnc(-c2cnc(N3CC4CN(c5cc(F)ccc5Cl)CC4C3)s2)n1 (stereo not drawn) | 15400 | 34 | 233 |  |
| O=C(O)Cn1nnc(-c2cnc(N3CCC4(CC3)CN(c3cc(F)ccc3Cl)C4)s2)n1 | > 100000 | 36 | 438 |  |
| O=C(O)Cn1nnc(-c2cnc(N3C[C@@H]4C[C@H]3CN4c3cc(F)ccc3Cl)s2)n1 | 9140 | 29 | 176 |  |
| O=C(O)Cn1nnc(-c2cnc(N3CCN(c4cc(F)ccc4Cl)CC3)s2)n1 | 4200 | 28 | 134 | bioavailability [3]: 15%; concentration at 6 h [5]: 9300 nM; Ratio [14]: 180; concentration at 6 h [15]: 220 nM; Kp at 6 h [16]: 40; concentration at 6 h [17]: 50 nM; IC50 [12]: 21 nM; AUC(0-t) at 6 h [13]: 0.7 µM·h; inhibition in vivo at 2 mg/kg [18]: 61% |
| O=C(O)Cn1nnc(-c2nnc(N3CC4CN(c5cc(F)ccc5Cl)CC4C3)s2)n1 (stereo not drawn) | > 10000 | 59 | 300 |  |
| O=C(O)Cn1nnc(-c2cnc(N3CC4(C3)CN(c3cc(F)ccc3Cl)C4)s2)n1 | 50900 | 43 | 103 |  |
| O=C(O)Cn1nnc(-c2cnc(N3CC4(CCN(c5cc(F)ccc5Cl)CC4)C3)s2)n1 | > 100000 | 128 | 506 |  |
| O=C(O)Cn1nnc(-c2cc(N3CCC(Oc4cc(F)ccc4Br)CC3)no2)n1 [MK-8245] |  |  |  | inhibition in vivo at 2 mg/kg [19]: 89%; inhibition in vivo at 0.4 mg/kg [20]: 49%; concentration at 6 h [15]: 30 nM; Kp at 6 h [16]: 90; ED50 [21]: 1 mg/kg |
